# In the library only some 6.4% were active in any assay of this set; here they are far more common.
# HUVEC prolif 384 = inhibitors of HUVEC proliferation, primary screen, cell-based, 384-well | CellTiter-Glo luminescence, 72 h; active compounds read low | viability, % at 10 µM (by protocol) | hit rate 1.1% among 86,000;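 active = viability at or below 30%; inactive = viability above 30%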;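 also: 100% = median luminescence of DMSO-only cell control wells on each plate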
# Fibroblast inh = antiproliferative effect on LL 47 fibroblasts – human, LL 47 cells, CellTiter-Glo luminescence, primary screen; LL 47 human lung fibroblast viability, ATP luminescence; active compounds read low; viability, % at 10 µM; hit rate 1.1% among 85,000; AID 719, 2007;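 active = viability at or below 50% in the single dose screen; inactive = viability above 50%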;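 also: compound exposure lasted 72 h before the ATP readout; 100% = median luminescence of untreated cell-only wells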
#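 Test system: LL 47 human lung fibroblasts / Quantity: 1,150 cells in each well / Medium: IMEM growth medium with 15% fetal bovine serum / Incubation: 72 h compound exposure at 37 °C after overnight plating / Detection: CellTiter-Glo luminescence measuring cellular ATP / Read-out: % viability versus median cells-only luminescence / Benchmarks: cell-only wells, no compound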
# H69AR inhibit = proliferation blockers of H69AR lung cancer cells, primary screen, cell-based, human, 86K library | H69AR lung tumor viability, ATP luminescence, 72 h; active compounds read low | viability, % at 10 µM | hit rate 6% among 85,000;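 active = viability at or below 40%; inactive = viability above 40%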;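 also: multidrug resistant small cell line overexpressing MRP-1 efflux transporter; 100% = mean luminescence of untreated control wells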
# Jurkat tox 60K = cytotoxicity toward Jurkat T cells, primary screen, cytotoxicity control, cell-based, Jurkat E6.1, 60K MLSMR library. Jurkat E6.1 viability, ATP luminescence, 48 h. inhibition, % at 4 µM. hit rate 1.2% among 56,000. AID 463, 2006;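 active = inhibition above the mean inhibition of all tested compounds plus 3 SD, cut at about 28% in these data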
# Ecoli tolC = growth inhibitors of E. coli tolC mutant, primary screen, strain BW25113 ΔtolC::kan, 384-well; growth inhibition, % at 10 µM (by protocol); OD615; hit rate 2.2% among 65,000;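 active = growth inhibition at or above a cutoff equal to the mean over every tested compound plus 3 SD, cut at about 60% in these data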;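 also: growth measured after 20 h incubation at 37 °C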
#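 Test system – E. coli BW25113 ΔtolC::kan, tolC deletion mutant strain · Detection – OD at 615 nm · Buffer or medium – LB with kanamycin 50 µg/mL · Times – 20 h compound exposure of bacteria at 37 °C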
# Ecoli WT expand = growth inhibitors of wild-type E. coli, primary screen, strain BW25113, expanded library, OD600; OD600 absorbance; growth inhibition, % at 100 µM; hit rate 0.15% among 98,000; AID 710, 2007;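 active = growth inhibition above about 50% at one test dose, limit read from the data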;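 also: growth measured after 20 h incubation at 37 °C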
# Numbers without * were called inactive; / = not tested or not shown.
SMILES,HUVEC prolif 384,Fibroblast inh,H69AR inhibit,Jurkat tox 60K,Ecoli tolC,Ecoli WT expand
COC(=O)c1cc(=O)n(Cc2ccc(OC)c(OC)c2)c(=Nc2ccc(F)cc2)s1,17*,12*,1.9*,/,/,-5
O=C(/C=C/c1ccccc1)NC(=S)NNC(=O)c1ccco1,77,78,25*,/,/,/
COCCSc1ccccc1C(=O)N1CCOCC1,96,96,106,/,/,-11
Cc1nnc2sc(-c3ccc(NC(=O)c4ccc(-c5ccc(Br)cc5)o4)cc3)nn12,72,67,21*,0,21,/
Cc1ccc2c3c(c(SCC(=O)Nc4nonc4C)nc2c1)CCCC3,76,88,16*,/,-14,-13
Cc1cc([N+](=O)[O-])ccc1NC(=S)NC(=O)C(c1ccccc1)c1ccccc1,81,94,32*,/,/,-16
Cc1nc(N2CCN(C(c3ccccc3)c3ccccc3)CC2)nc2c1C(=O)CCC2,101,94,/,3,-13,/
CS(=O)(=O)N(CC(=O)Nc1cccnc1)c1ccc2c(c1)OCO2,/,/,/,-3,7,-3
CC1C(=NO)C(C)C(c2ccc(N(C)C)cc2)NC1c1ccc(N(C)C)cc1 (configuration not stated),103,90,94,-2,19,2
Cc1nc(N2CCN(C)CC2)c2c(C)c(C(=O)Nc3ccc(C)c(F)c3)sc2n1,3.7*,43*,49,/,/,9
Cc1ccc(C(=O)CC(=O)c2cccc(F)c2)c(O)c1,/,/,/,/,/,-8
O=C(NC1CCCC1)c1sc(=S)n2c1[nH]c(=O)c1ccccc12,64,96,22*,6,100*,1
CC(C)(C)C(=O)Nc1nc(C2CCCN2S(=O)(=O)c2ccc(Cl)cc2)cs1 (configuration not stated),104,97,72,/,/,6
Fc1ccc(CSc2nsc(SCc3ccc(F)cc3)n2)cc1,100,88,90,/,/,7
O=C(CSc1nnc(-c2ccncc2)o1)Oc1ccccc1,89,98,78,3,-7,5
Clc1ccc(-n2ncc3c(NCc4ccc5c(c4)OCO5)ncnc32)cc1,73,87,7.9*,0,-19,-5
CCOc1ccc(CC(=O)Nc2c(C(N)=O)oc3ccc(Br)cc23)cc1OCC,99,92,37*,1,6,-1
O=C(CSc1ncc(-c2ccc(F)cc2)n1Cc1ccco1)Nc1ccc2c(c1)OCO2,63,101,25*,-5,70*,2
O=S(=O)(Nc1cc(Cl)ccc1N1CCCCC1)c1cccs1,101,87,86,15,62*,-6
CCc1ccc(C(=O)CSc2n[nH]c(-c3ccncc3)n2)cc1,100,97,84,/,/,1
Cc1ccc(C(=O)NNC(=O)c2ccc(SCC3CCCO3)c([N+](=O)[O-])c2)cc1 (configuration not stated),97,102,90,/,/,7
COc1ccccc1CCC(=O)Nc1nc2ccccc2[nH]1,90,91,21*,6,7,-2
CCCCN(CCCC)S(=O)(=O)c1ccc(NC(=O)c2cccs2)cc1,78,88,26*,/,/,-16
O=C(c1ccccc1)c1ccc(CN2C(=O)c3ccccc3C2=O)o1,101,107,98,-2,23,3
CCOC(=O)N1CCC(n2c(SCC(=O)c3ccccc3)nc3ccsc3c2=O)CC1,/,/,/,/,/,-2
SMILES,HUVEC prolif 384,Fibroblast inh,H69AR inhibit,Jurkat tox 60K,Ecoli tolC,Ecoli WT expand
CCCCCCCCOC(=O)C1=C(C)Nc2nnnn2C1c1cccs1 (configuration not stated),2.5*,100,62,/,/,-3
COc1ccc(NC(=O)c2oc3ccccc3c2NC(=O)COc2ccccc2OC)c(OC)c1,7.2*,71,19*,-9,-14,-9
CCN(CC(=O)Nc1ccc2c(c1)OCCO2)c1nc(-c2cccnc2)nc2ccccc12,72,95,76,0,3,-11
CC(=O)Nc1ccc(-c2cc(NC(C)=O)n(-c3ccccc3)n2)cc1,87,105,86,-6,-10,1
CCOC(=O)Cc1csc(NC(=O)c2ccc(NC(C)=O)cc2)n1,89,105,79,/,/,/
COc1ccc(-c2n[nH]c(C)c2-c2cnn(-c3ccccc3)c2)c(O)c1,90,98,66,7,14,/
CCCCCCn1c2c(c(=N)c3c1CCC3)CCC2,92,67,26*,91*,90*,24
Cc1ccc(C(=O)CSc2nnc(-c3cccnc3)n2N)cc1,78,94,27*,11,11,-1
CCC(Sc1nc2n[nH]c(C)c2c(=N)n1-c1cc(Cl)ccc1C)C(=O)N1CCOCC1 (configuration not stated),85,83,16*,8,-18,-9
CCCCCOC(=O)Cn1c(=O)c2c(nc(N3CCOCC3)n2C)n(C)c1=O,94,96,35*,/,/,3
COC(=O)c1ccc(C(=O)OC)c(NC(=O)COC(=O)CC2CC3CCC2C3)c1 (configuration not stated),/,/,/,/,/,-13
CS(=O)(=O)N(CC(=O)N1CCN(c2ccccc2)CC1)c1ccc(Cl)c(C(F)(F)F)c1,77,90,109,/,/,-3
Cc1ccc2[nH]c3c(N4CCc5ccccc5C4)ncnc3c2c1,52,74,61,/,/,-10
COc1ccc(C(C(=O)NC(C)(C)C)N(C(=O)CNC(=O)c2cccs2)c2ccc(C)cc2)cc1OC (configuration not stated),/,/,/,/,/,10
CCN(CC)P1(=O)OC(c2cc(OC)c(OC)c(OC)c2)=Nc2c1c(C)nn2-c1ccccc1 (configuration not stated),89,83,28*,/,-2,11
CC1(C)Cc2nc3sc4c(=O)n(CC(=O)NCc5ccco5)cnc4c3cc2CO1,68,83,22*,/,8,1
CCc1ccc2[nH]c(O)c(N=Nc3nc(-c4ccccc4)cs3)c2c1,/,/,/,/,/,-8
N/N=c1\sc2ccccc2n1-c1ccccc1,102,98,87,/,/,0
COc1ccc2oc(C(=O)c3ccccc3)c(NC(=O)CN3CCN(C)CC3)c2c1,32,54,0.7*,4,6,13
CCCc1nnc(SCC(=O)N2CCCCC2)n1CCCOC,103,105,97,/,/,4
COC(=O)c1oc2c(c1C)C1(CCC2)SCCS1,88,87,37*,4,19,3
COc1ccc(-n2c(SCCC#N)nnc2-c2cc(Cl)ccc2OC)cc1Cl,51,62,24*,10,24,-13

# Screening data from PubChem BioAssay.
